In ChEMBL document CHEMBL4689842, “EUbOPEN Chemogenomics Library wave 1” (2021):
Where “and” joins values, the source holds several entries; their conditions need not be identical. Identical values can stand only once.

Test system: HEK-293T
Experiment: Multiplex assay against HEK293T;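 on Population Tubulin-Different-Phenotype (%): share of the cells with healthy nuclei that show this phenotype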
Type: toxicity, cell-based
Conditions: human, 10 µM, compound concentration 10 uM
How it was run: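 Phenotypes for tubulin, mitochondrial mass and membrane permeability are expressed as per cents of healthy-nucleus cells. Cells were stained live at seeding with Hoechst33342, BioTracker Green Microtubule Cytoskeleton Dye, MitoTracker Red and Annexin V Alexa Fluor 680, then imaged after compound addition on a CQ1 microscope at 37°C and 5% CO2. Machine-learning gating in CellPathfinder separated Hoechst high-intensity objects from normal cells, divided normal cells by nuclear state (healthy, pyknosed, fragmented) and divided pyknosed cells into mitotic or apoptotic.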

Compound: Cn1cncc1[C@@](O)(COc1ccc(C#N)cc1-c1ccc(OC(F)(F)F)cc1)c1ccc(C#N)cc1 [A-108]
- Population Apoptotic (%) (12 h, replicate 1): 23% and 20%
- Population Fragmented Nuclei (%) (12 h, replicate 1): 11% and 16%
- Population Healthy Nuclei (%) (12 h, replicate 1): 51% and 64%
- Population Hoechst High Intensity Objects (%) (12 h, replicate 1): 11% and 14%
- Population Mitochondria Different-Phenotype (%) (12 h, replicate 1): 8% and 4%
- Population Mitotic Cells (%) (12 h, replicate 1): 76% and 79%
- Population Normal (%) (12 h, replicate 1): 88% and 85%
- Population Pyknosed Nuclei (%) (12 h, replicate 1): 36% and 18%
- Total Cell Count (12 h, replicate 1): 827 and 582
- Population Apoptotic (%) (12 h, replicate 2): 12% and 14%
- Population Fragmented Nuclei (%) (12 h, replicate 2): 3% and 9%
- Population Healthy Nuclei (%) (12 h, replicate 2): 77% and 85%
- Population Hoechst High Intensity Objects (%) (12 h, replicate 2): 4% and 2%
- Population Mitochondria Different-Phenotype (%) (12 h, replicate 2): 19% and 7%
- Population Mitotic Cells (%) (12 h, replicate 2): 87% and 85%
- Population Normal (%) (12 h, replicate 2): 95% and 97%
- Total Cell Count (12 h, replicate 2): 1209 and 1952
- Population Apoptotic (%) (24 h, replicate 1): 25% and 12%
- Population Fragmented Nuclei (%) (24 h, replicate 1): 10% and 12%
- Population Healthy Nuclei (%) (24 h, replicate 1): 60% and 78%
- Population Hoechst High Intensity Objects (%) (24 h, replicate 1): 10%
- Population Mitochondria Different-Phenotype (%) (24 h, replicate 1): 4%
- Population Mitotic Cells (%) (24 h, replicate 1): 75% and 87%
- Population Normal (%) (24 h, replicate 1): 89%
- Total Cell Count (24 h, replicate 1): 759 and 650
- Population Apoptotic (%) (24 h, replicate 2): 8% and 5%
- Population Healthy Nuclei (%) (24 h, replicate 2): 73% and 71%
- Population Hoechst High Intensity Objects (%) (24 h, replicate 2): 4% and 3%
- Population Mitochondria Different-Phenotype (%) (24 h, replicate 2): 9% and 2%
- Population Mitotic Cells (%) (24 h, replicate 2): 91% and 95%
- Population Normal (%) (24 h, replicate 2): 95% and 96%
- Population Tubulin-Different-Phenotype (%) (24 h, replicate 2): 97%
- Total Cell Count (24 h, replicate 2): 1251 and 3226
